Data taken from ChEMBL document CHEMBL1151805, “Effect of guggulsterone and cembranoids of Commiphora mukul on pancreatic phospholipase A(2): role in hypocholesterolemia” (J Nat Prod, 2009).
The source made the active and inactive calls. The rule behind the calls is not given here.

What was measured:
Phospholipase A2 [1] = biological target: T1, Phospholipase A2 (Homo sapiens, UniProt P04054); assay: Increase in human pancreatic recombinant 1B PLA2 activity expressed in Escherichia coli assessed as hydrolysis rate of 1,2-dimyristoyl-sn-3-glycerophosphocholine vesicles in absence of cholate
Procedure, shortened: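 pH-stat titration of hydrolysis of sonicated 1 mM DMPC vesicles, started with 2 to 10 pM hPLA2, titrated with 1 mM 2-aminopropanediol base. Buffer was 5 mM CaCl2, 1 mM NaCl, 0.1 mM EDTA, pH 8.0, 24 ± 0.1 °C, under nitrogen. Test compound was present at 0.03 or 0.007 MF.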
Target sequence in this assay (P04054 23-148 limits assumed): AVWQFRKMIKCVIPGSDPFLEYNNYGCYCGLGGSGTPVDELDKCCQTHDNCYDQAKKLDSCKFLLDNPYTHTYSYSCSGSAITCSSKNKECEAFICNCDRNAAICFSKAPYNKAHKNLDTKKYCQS

Phospholipase A2 [2] = biological target: T1, Phospholipase A2; assay: Reduction in human pancreatic recombinant 1B PLA2 activity expressed in Escherichia coli assessed as hydrolysis of cholate-activated 1,2-dimyristoyl-sn-3-glycerophosphocholine vesicles
Target sequence in this assay (P04054 23-148 limits assumed): as above

Phospholipase A2 [3] = biological target: T1, Phospholipase A2; assay: Apparent inhibition of human pancreatic recombinant 1B PLA2 expressed in Escherichia coli assessed as hydrolysis rate of 1,2-dimyristoyl-sn-3-glycerophosphocholine vesicles in presence of cholate
Target sequence in this assay (P04054 23-148 limits assumed): as above

Phospholipase A2 [4] = biological target: T1, Phospholipase A2; assay: Binding affinity to human pancreatic recombinant 1B PLA2 expressed in Escherichia coli at 100 uM by saturation transfer difference NMR spectroscopy
Target sequence in this assay (P04054 23-148 limits assumed): as above

Sus scrofa = organism: Sus scrofa; assay: Binding affinity to pig PLA2 at 100 uM by saturation transfer difference NMR spectroscopy
Procedure, shortened: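 STD NMR at 15 °C in 20 mM bicarbonate in D2O, pH 7.5, with 100 µM ligand and 7 µM pig pancreatic PLA2. Difference of on- and off-resonance irradiation by phase cycling, coadded from 6144 scans.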

Phospholipase A2 [5] = biological target: T1, Phospholipase A2; assay: Binding affinity to human pancreatic recombinant 1B PLA2 expressed in Escherichia coli by resonance energy transfer assay in presence of trimethyl-ammonium-diphenylhexatriene
Procedure, shortened: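 Aqueous-phase binding measured as bile-salt quenching of the resonance energy transfer signal from the hPLA2–trimethyl-ammonium-diphenylhexatriene complex. Kd was derived from the quenching.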
Target sequence in this assay (P04054 whole entry): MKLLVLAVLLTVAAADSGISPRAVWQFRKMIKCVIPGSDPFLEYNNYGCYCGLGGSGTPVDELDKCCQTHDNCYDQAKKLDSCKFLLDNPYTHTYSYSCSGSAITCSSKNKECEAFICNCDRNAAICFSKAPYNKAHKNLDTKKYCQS

Phospholipase A2 [6] = biological target: T1, Phospholipase A2
Target sequence in this assay (P04054 23-148 limits assumed): as the sequence (P04054 23-148 limits assumed) above

SMILES | Activity (Phospholipase A2 [1]) | Activity (Phospholipase A2 [2]) | Ki(app) (mole fraction) (Phospholipase A2 [3]) | Activity (Phospholipase A2 [4]) | Activity (Sus scrofa) | Kd (Phospholipase A2 [5]) [µM] | Ki(app) (mole fraction) (Phospholipase A2 [6])
CC1=C\C/C=C(\C)CC/C=C(\C)CC[C@](O)(C(C)C)/C=C\1 | inactive | Dose-dependent effect | 0.00325 |  |  |  | 
C[C@H](CCC(=O)NCCS(=O)(=O)O)[C@H]1CC[C@H]2[C@@H]3CC[C@@H]4C[C@H](O)CC[C@]4(C)[C@H]3C[C@H](O)[C@]12C |  |  |  | Active |  |  | 
C[C@H](CCC(=O)O)[C@H]1CC[C@H]2[C@@H]3[C@H](O)C[C@@H]4C[C@H](O)CC[C@]4(C)[C@H]3CC[C@]12C |  |  |  | Active | Active |  | 
C[C@H](CCC(=O)O)[C@H]1CC[C@H]2[C@@H]3[C@H](O)C[C@@H]4C[C@H](O)CC[C@]4(C)[C@H]3C[C@H](O)[C@]12C [CHOLIC ACID] |  |  |  | Active | Active | > 150 | 
C[C@H](CCC(=O)NCCS(=O)(=O)O)[C@H]1CC[C@H]2[C@@H]3[C@@H](O)C[C@@H]4C[C@H](O)CC[C@]4(C)[C@H]3CC[C@]12C [TAURURSODIOL] |  | Dose-dependent effect | 0.000306 |  |  | 10 | 0.005
